Assay outcomes deposited in PubChem BioAssay by Broad Institute.
Compounds with a hit are over-represented: about 2.6% of the library has one in this group of screens.
E-selectin induc – induces E-selectin expression in human endothelial cells. hit rate 0.37% among 260,000. HUVEC E-selectin immunofluorescence imaging; normalized: neutral wells 0, TNF-alpha wells 100. activation, % at 7.58 µM. P16581. AID 686992;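 active = mean E-selectin-positive cell signal at least 10% of the positive control, reached in at least 60% of replicates, without over 20% cell loss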
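System: HUVEC, human umbilical vein endothelial cells; quantity: 3,000 cells/well; buffer or medium: EGM-2 medium, gelatin-coated wells; dosing: single-point compound dose; detection: immunofluorescence imaging; evaluation: % PE-positive cells; benchmarks: TNF-alpha, DMSO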
Ecoli rRNA inh – selective bacterial rRNA inhibition in E. coli; hit rate 1.6% among 350,000; GFP signal change (wild-type ribosome), % (concentration not given with the values); E. coli WT GFP vs humanized-ribosome RFP mutants, fluorescence, 24 h; hits give low values; DMSO median 0, no signal -100;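 active = significant combined selectivity score with lowered wild-type GFP, culture density cut under 30%, mutant RFP and density less affected; inactive = any of these conditions unmet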
RAD52 inh – RAD52 (human) annealing inhibition; inhibition, % at 18.7 µM; AID 651710; P43351; recombinant RAD52 DNA annealing, FRET fluorescence; hit rate 0.46% among 360,000;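 active = every replicate showing at least 50% inhibition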
Target sequence (P43351 whole entry, looked up): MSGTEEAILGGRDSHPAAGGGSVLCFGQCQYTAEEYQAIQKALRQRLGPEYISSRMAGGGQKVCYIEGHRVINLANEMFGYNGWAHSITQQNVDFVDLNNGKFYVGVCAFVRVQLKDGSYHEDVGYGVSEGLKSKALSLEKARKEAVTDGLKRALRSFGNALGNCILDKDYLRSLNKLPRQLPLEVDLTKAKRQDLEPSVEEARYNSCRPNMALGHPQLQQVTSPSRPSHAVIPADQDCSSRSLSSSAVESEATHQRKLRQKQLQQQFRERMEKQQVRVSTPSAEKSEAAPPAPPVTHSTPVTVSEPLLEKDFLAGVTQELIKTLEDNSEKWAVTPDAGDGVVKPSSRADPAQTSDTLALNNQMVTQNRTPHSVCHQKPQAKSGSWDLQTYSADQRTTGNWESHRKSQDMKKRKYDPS
MLL AF4-AF9 inh – blocks AF4 peptide binding to human AF9; AlphaScreen, biotin-AF4 peptide binding to FLAG-AF9; inhibition, % at 10 µM; hit rate 0.47% among 350,000; AID 651704; P42568;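 active = every replicate reaching a set inhibition limit, whatever the replicate mean, cut at about 25% in these data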;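 note: 0% = plate neutral control median and 100% = total signal loss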
INS-1E GSIS act – primary screen for activators of insulin secretion dependent on glucose, INS-1E cells, GLuc reporter luminescence. INS-1E GLuc reporter insulin secretion, 2-3 h. activation, % at 16.6 µM. hit rate 0.61% among 370,000;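 active = lowest replicate activation of at least 40%, so every replicate reaches that level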;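 note: 0% = median of neutral control wells and 100% = median of IBMX positive control wells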
RAD54 branch – inhibitors of human RAD54 branch migration | inhibition, % at 10.4 µM | Q92698 | RAD54 Holliday junction branch migration, FAM/BHQ fluorescence | hit rate 0.14% among 360,000;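 active = mean normalized replicate activity at least 40 and at least half of replicates scoring 40 or more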;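 note: 0% = median of neutral control wells and 100% = median of positive control wells; inhibitors cause a drop in the FAM fluorescence signal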
Starred values were filed as active, the others as inactive.

What do the screens show for `CC(C)=C[C@H]1C[C@H](C)[C@H]2CC[C@H](C)c3c(O[C@@H]4OC[C@@H](O)[C@H](O)C4O)c(O)c(C)c1c32` (some centres undefined)?
E-selectin induc: 0; Ecoli rRNA inh: 18; RAD52 inh: -10; MLL AF4-AF9 inh: 1; INS-1E GSIS act: 122*; RAD54 branch: -4

How did N#CC1(NC(=O)CSc2nc3ccccc3s2)CCCCC1 do in these assays?
Ecoli rRNA inh: -2; RAD52 inh: -1; MLL AF4-AF9 inh: -4; INS-1E GSIS act: 18; RAD54 branch: 11

Results for CCN(CC)CCCNC(=O)c1cc2cc(Cl)ccc2nc1N ?
E-selectin induc: 1; Ecoli rRNA inh: 2; RAD52 inh: 21; INS-1E GSIS act: -1

What do the screens show for `CCCNC(=O)N[C@H]1C=C[C@@H](CC(=O)NC2CCCCC2)O[C@@H]1CO`?
E-selectin induc: 0; Ecoli rRNA inh: 1; RAD52 inh: -4; MLL AF4-AF9 inh: -1; INS-1E GSIS act: 2; RAD54 branch: 1

How did [N-]=[N+]=Nc1ccccc1C[C@]1(C(=O)NCc2ccccc2)COC(c2ccc(OCCCO)cc2)=N1 do in these assays?
RAD52 inh: -29; MLL AF4-AF9 inh: 1; RAD54 branch: -9

Results for Cc1csc(N/N=C/c2ccccn2)n1 ?
E-selectin induc: -2; Ecoli rRNA inh: -32*; RAD52 inh: -5; MLL AF4-AF9 inh: 7; INS-1E GSIS act: -1

Results for CCN1[C@H](C(=O)N(C)C)[C@@H](CO)[C@@H]2Cn3c(ccc(-c4cccc(C(=O)N(C)C)c4)c3=O)[C@@H]21 ?
E-selectin induc: 0; Ecoli rRNA inh: 1; RAD52 inh: 3; MLL AF4-AF9 inh: 0; INS-1E GSIS act: 7; RAD54 branch: 1

How did COc1ccc(Cl)cc1NC(=O)CN(C)C(=O)Cn1[nH]c(=O)c2ccccc2c1=O do in these assays?
E-selectin induc: 0; Ecoli rRNA inh: -20*; RAD52 inh: -6; MLL AF4-AF9 inh: 1; INS-1E GSIS act: 57; RAD54 branch: -2

How did O=C1CSC(c2ccccc2)N1c1ccc(F)cc1F (centres undefined) do in these assays?
Ecoli rRNA inh: 8; RAD52 inh: 0; MLL AF4-AF9 inh: 0; INS-1E GSIS act: 48*; RAD54 branch: -5

Results for O=C(CSCc1c(Cl)cccc1Cl)Nc1cccnc1 ?
E-selectin induc: 2; Ecoli rRNA inh: -24*; RAD52 inh: -12; MLL AF4-AF9 inh: 0; INS-1E GSIS act: -2; RAD54 branch: -5

Results for COc1ccccc1Cc1c(-c2ccc(OC)c(OC)c2)nc2ccc(Br)cn12 ?
Ecoli rRNA inh: -4; RAD52 inh: -2; MLL AF4-AF9 inh: 13; INS-1E GSIS act: 30; RAD54 branch: 0

What do the screens show for `N#Cc1cccc(-c2ccc3c(c2)[C@H]2[C@H](CCN2C(=O)c2ccccc2F)[C@H](CO)N3)c1`?
E-selectin induc: 0; Ecoli rRNA inh: -26*; INS-1E GSIS act: 12; RAD54 branch: -10

What do the screens show for `O=C(c1cccc(F)c1)N1CCCCN2[C@H](CO)[C@@H](c3ccc(-c4ccc(F)cc4)cc3)[C@H]2C1`?
RAD52 inh: 38; MLL AF4-AF9 inh: 2; RAD54 branch: 2

How did CCCN(CC(=O)Nc1ccccc1C)C(=O)c1cccc(S(=O)(=O)N2CCc3ccccc3C2)c1 do in these assays?
Ecoli rRNA inh: -21*; RAD52 inh: -13; MLL AF4-AF9 inh: 0; INS-1E GSIS act: -17; RAD54 branch: 0

What do the screens show for `C[C@@H]1CN([C@@H](C)CO)C(=O)c2cccc(NS(=O)(=O)c3cn(C)cn3)c2O[C@H]1CN(C)C(=O)Nc1ccc2c(c1)OCO2`?
E-selectin induc: 283*; Ecoli rRNA inh: 4; RAD52 inh: -10; MLL AF4-AF9 inh: -2; INS-1E GSIS act: 9; RAD54 branch: 0

How did Cc1noc(C)c1S(=O)(=O)N(C)C[C@@H]1OCCCC[C@H](C)Oc2ccc(NS(=O)(=O)c3cccs3)cc2C(=O)N([C@@H](C)CO)C[C@H]1C do in these assays?
E-selectin induc: 0; Ecoli rRNA inh: 4; RAD52 inh: 64*; MLL AF4-AF9 inh: 1; INS-1E GSIS act: -10; RAD54 branch: -3

What do the screens show for `O=C(COC(=O)c1ccccc1Br)NCCC1=CCCCC1`?
E-selectin induc: 5; Ecoli rRNA inh: -51*; RAD52 inh: -23; MLL AF4-AF9 inh: -4; INS-1E GSIS act: -4; RAD54 branch: 14

What do the screens show for `CCc1nnc(NC(=O)CSc2nnc(-c3ccccc3NC(=O)c3ccccc3)o2)s1`?
INS-1E GSIS act: 52*; RAD54 branch: -2

How did C/C(=C\c1ccco1)C1C(C#N)=C(N)Oc2n[nH]c(-c3ccc(C)cc3)c21 (centres undefined) do in these assays?
Ecoli rRNA inh: -28*; RAD52 inh: -29; MLL AF4-AF9 inh: -13; INS-1E GSIS act: -13; RAD54 branch: 4
